Bioassay records from PubChem BioAssay.
In the library only some 3.5% were active in any assay of this set; here they are far more common.
MrgX1 antag: antagonists of human MrgX1 receptor. Q96LB2. MRGX1-HEK293 calcium flux, Fluo-4, BAM8-22 antagonism; hits give low values. B-score at 10 µM. hit rate 1.3% among 310,000. AID 588676;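 active = calcium-response B-score plate-corrected more than 3 library SD below zero, starting fluorescence within 5 deviations, no agonist response on first addition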;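 note: peak minus trough fluorescence over baseline after final BAM8-22 challenge near maximal dose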
Target sequence (Q96LB2 whole entry, looked up): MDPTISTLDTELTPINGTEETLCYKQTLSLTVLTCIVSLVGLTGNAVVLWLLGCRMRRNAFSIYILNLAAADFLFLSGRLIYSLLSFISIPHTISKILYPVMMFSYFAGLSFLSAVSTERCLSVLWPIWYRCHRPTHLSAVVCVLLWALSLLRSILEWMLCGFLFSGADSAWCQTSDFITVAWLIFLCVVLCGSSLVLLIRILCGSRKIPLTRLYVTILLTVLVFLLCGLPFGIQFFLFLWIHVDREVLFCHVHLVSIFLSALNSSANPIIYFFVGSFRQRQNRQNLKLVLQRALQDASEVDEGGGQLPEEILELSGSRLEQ
RGS4 pot: potentiators or activators of RGS4 | HEK293 M3R/inducible RGS4, carbachol calcium flux Fluo4; hits give low values | B-score at 10 µM | hit rate 0.92% among 310,000 | AID 463111;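 active = B-score of the integrated calcium signal more than 4 SD below the library mean, with starting fluorescence not abnormally high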;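 note: negative B-score means reduced calcium response which marks RGS4 activation or potentiation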
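Also added: carbachol at ECmax as muscarinic agonist stimulus; Assay system: HEK293 cells with stable M3R and inducible RGS4; Timing: overnight RGS4 induction, 30 min dye load 37 °C, 20 min compound RT; Measured by: Fluo4-AM (2 µM) calcium-flux fluorescence, kinetic read.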
MrgX1 ag: agonists of human MrgX1 receptor; Q96LB2; MrgX1-HEK293 cells, Fluo-4 calcium fluorescence, agonist mode; hits give high values; B-score at 10 µM; hit rate 0.44% among 310,000;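 active = calcium response B-score plate-corrected fluorescence ratio at least 3 library SD, with starting fluorescence B-score inside 5 SD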
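Test system: HEK293 cells stably expressing human MrgX1 receptor; Input: fifteen thousand cells per well; Dosing: compound delivered in addition one of three; Schedule: overnight seeding, then 1 h dark dye loading; Technique: Fluo-4 NW calcium fluorescence; Measure: B-scored fluorescence response ratio; Controls: positive and negative controls per plate.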
MrgX1 PAM: human MrgX1 positive allosteric modulation, primary screen; Q96LB2; MrgX1-HEK293, Fluo-4 calcium flux, FDSS; hits give high values; B-score at 10 µM; hit rate 0.63% among 310,000; AID 588675;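 active = plate-corrected calcium response at least 3 library SD above typical, normal starting fluorescence, not activating the receptor alone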;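 note: compound read alongside a low EC10 to EC30 dose of BAM8-22 agonist; peak minus trough fluorescence over baseline measured at the second addition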
RGS4 block: human RGS4 inhibition | P49798 | HEK293 M3R/RGS4 inducible, Fluo-4 calcium flux; hits give high values; triggered by carbachol at its EC20 | B-score at 10 µM | hit rate 0.45% among 310,000;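 active = B-score, a plate-corrected calcium signal, over three deviations above library mean, with baseline fluorescence within five deviations of library mean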;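 note: RGS4 expression induced by doxycycline in cells with stable M3 receptor; B-score is computed from the integrated fluorescence ratio over baseline after carbachol; higher B-score means a larger calcium signal and so more RGS4 inhibition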
Target sequence (P49798 whole entry, looked up): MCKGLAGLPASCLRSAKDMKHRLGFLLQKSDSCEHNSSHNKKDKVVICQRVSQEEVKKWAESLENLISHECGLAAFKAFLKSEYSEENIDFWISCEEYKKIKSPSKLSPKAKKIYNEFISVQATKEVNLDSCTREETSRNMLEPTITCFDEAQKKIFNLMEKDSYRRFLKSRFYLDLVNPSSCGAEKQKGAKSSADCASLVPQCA
RGS4 block valid: RGS4 inhibitor validation. shares compounds with RGS4 block. HEK293 M3R/RGS4, carbachol calcium Fluo-4 fluorescence; carbachol added at its EC20; 0 = buffer wells, 100 = carbachol control. calcium response, % at 10 µM. hit rate 65% among 1,700;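 active = duplicate-averaged calcium response above the buffer-only control mean plus 5 SD of those controls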;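 note: integrated fluorescence ratio F max minus min over baseline F0; higher response in RGS4-induced cells means RGS4 inhibition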
RGS4 uninduced: checks RGS4 inhibitor effects in non-induced HEK293 M3R cells; shares compounds with RGS4 block; carbachol calcium Fluo-4; submaximal (EC20) carbachol stimulus; buffer wells 0%, carbachol control wells 100%; activity (percent), % at 10 µM; hit rate 20% among 1,900; AID 493000; call rule not given here;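 note: RGS4 induction absent so cells express M3R without RGS4; higher means more calcium signal and flags a non-specific hit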
M3R basal Ca ctr: signal in non-induced cells without carbachol, RGS4 inhibitor counter-screen; shares compounds with RGS4 block; HEK293 M3R/RGS4 non-induced, Fluo-4 calcium, no carbachol; normalised: buffer wells 0%, carbachol wells 100%; calcium response (agonist-mode artifact), % at 10 µM; hit rate 22% among 1,900; AID 493001;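 active = duplicate-averaged calcium rise in uninduced cells above buffer wells' mean plus 5 SD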
Hits are given with their value; - = inactive; . = no result given.

SMILES | MrgX1 antag | RGS4 pot | MrgX1 ag | MrgX1 PAM | RGS4 block | RGS4 block valid | RGS4 uninduced | M3R basal Ca ctr
CCC(=O)Nc1nc(-c2ccc3c(c2)CC(C)N3S(C)(=O)=O)cs1 (stereo not given) | - | - | - | - | - | . | . | .
COc1ccc(-c2nn(-c3ccccc3)cc2/C=N/O)cc1 | - | - | - | - | - | . | . | .
Cc1ccc([N+](=O)[O-])cc1N(CC(=O)Nc1ccc(S(=O)(=O)Nc2cccc(C(F)(F)F)c2)cc1)S(C)(=O)=O | - | - | - | - | 7.2 | 22% | - | -
Cc1ccc(S(=O)(=O)/N=C(\Sc2ccccc2)c2ccccc2)cc1 | - | - | - | - | 22 | 22% | - | 26%
Cc1nc(NC(=O)CSc2nc3cccnc3n2C2CCCCC2)sc1C | - | - | - | - | - | . | - | -
Cc1ccccc1CNc1nnnn1C | - | - | - | - | - | . | . | .
CC(C)(C)c1cc(N2CCOCC2)n2ncc(-c3ccccc3)c2n1 | - | - | - | - | - | - | - | -
COc1ccc(C(=O)/C(=C\c2ccco2)N2C=CC=CC2=C(C#N)C#N)cc1 | - | - | - | - | 25 | 37% | - | 20%
Cc1ccc(NC(=O)C(=Cc2ccc(C(=O)O)cc2)C(=O)Nc2ccc(C)cc2C)c(C)c1 | - | - | - | - | 11 | 18% | - | -
O=C(Nc1ccc(C(=O)O)cc1)Nc1ccc([N+](=O)[O-])cc1 | - | - | - | - | - | . | . | .
COC(=O)C1=C(CS(=O)(=O)c2ccc(C)cc2)NC(=O)NC1c1ccc(OC)c(OC)c1 (stereo not given) | - | - | - | - | - | - | - | -
Cc1ccc(S(=O)(=O)N2CCN(S(=O)(=O)N3CCC(C)CC3)CC2)cc1C | - | - | - | - | - | . | . | .
CC(=O)Nc1ccc(NC(=O)C/C(C)=N/NC(=O)c2cccc3ccccc23)cc1 | - | - | - | - | - | . | . | .
CC1CCCN(Cc2c(O)ccc3c(=O)c(-c4nc5ccccc5s4)c(N)oc23)C1 (stereo not given) | - | - | - | - | 5 | 16% | - | -
COc1cc(OC)cc(-c2nnc(SCc3ccc(C(=O)O)cc3)o2)c1 | - | - | - | - | - | . | . | .
S=C1NC[C@H](Cc2ccccc2)N1CCCCC1CCCCC1 | - | - | - | - | - | - | - | -
COc1cc(C(=O)/C=C/c2cccnc2)ccc1O | - | - | - | - | 11 | 36% | 46% | -
O=C(CCc1ccccc1)NCCc1ccc(F)cc1 | - | - | - | - | - | . | . | .
COc1cc(Cl)ccc1NC(=S)N(CCN1CCOCC1)C1CCN(C(C)=O)CC1 | - | - | - | - | - | . | . | .
CCC(=O)Nc1cc(C(=O)OCc2ccc(C(=O)Oc3ccccc3)cc2)ccc1C | - | - | - | - | - | . | . | .
O=C(Nc1nnc(C2=COCCO2)o1)c1cccc([N+](=O)[O-])c1 | - | - | - | - | - | . | . | .
C=CCSc1nc2ccccc2n1C(=O)/C=C/c1ccc(OC)c(OC)c1 | - | - | - | - | - | . | - | 12%
Cc1cccc(C)c1N(CC(O)Cn1c2ccccc2c2ccccc21)S(C)(=O)=O (stereo not given) | - | - | - | - | 7.2 | 19% | - | -
O=C(NCCCNC(=O)c1cnccn1)c1cccc(Cl)c1 | - | - | - | - | - | . | . | .
COc1ccc(C(C)=O)cc1CSc1nncn1-c1ccccc1 | - | - | - | - | - | . | . | .
SMILES | MrgX1 antag | RGS4 pot | MrgX1 ag | MrgX1 PAM | RGS4 block | RGS4 block valid | RGS4 uninduced | M3R basal Ca ctr
Cc1ccc(NC(=O)C2CCN(S(=O)(=O)c3c(C)n[nH]c3C)CC2)nc1 | - | - | - | - | - | . | . | .
CCCN(c1ccc(OCC)cc1)S(=O)(=O)c1ccc2c(c1)NC(=O)CO2 | - | - | - | - | - | . | . | .
COc1ccc(C(=O)N/C(=C\c2ccccc2)C(=O)NCc2cccnc2)cc1 | - | - | - | - | - | - | - | -
CC(C)CC(NC(N)=O)C(=O)Nc1ccc(Oc2ccccc2)cc1 (stereo not given) | - | - | - | - | - | . | . | .
O=C(CC1Nc2cccc3cccc(c23)NC1=O)Nc1ccc(F)cc1 (stereo not given) | - | - | - | - | 5.3 | 34% | - | -
C/C(=N/NC(=O)CNc1ccc(C)cc1)c1ccc(Cl)cc1 | - | - | - | - | 5.55 | 7.0% | - | -
Cc1ccc(N=Cc2ccc(O)cc2O)cc1F | - | - | - | - | 10 | 13.5% | - | 13.0%
O=C(Cn1cncn1)N/N=C/c1cccnc1 | - | - | - | - | - | . | . | .
CCN(CC1CCCN(CCc2cccc(F)c2)C1)C(=O)c1cc(C)oc1C (stereo not given) | - | - | - | - | - | . | . | .
Cc1nn(CC(=O)NCc2cccs2)c(=O)c2nn(-c3ccccc3)c(C)c12 | - | - | - | - | - | - | - | -
COc1ccccc1N(CC(=O)Nc1ccccc1C(=O)N1CCOCC1)S(C)(=O)=O | - | - | - | - | - | . | . | .
COc1cccc(/C=C/C(=O)c2ccc(C)c([N+](=O)[O-])c2)c1 | - | - | 32 | - | 8.9 | - | 40% | -
CN(C)CCC(Oc1ccccc1OCc1ccccc1)c1ccccc1 (stereo not given) | - | - | - | - | - | . | . | .
COc1ccc([N+](=O)[O-])cc1NC(=O)CCS(=O)(=O)c1ccc(Br)cc1 | - | - | - | - | - | . | . | .
O=C(CC1Nc2ccccc2NC1=O)Nc1cc(Cl)cc(Cl)c1 (stereo not given) | - | - | - | - | 15 | 24% | - | 18%
CCN(CC)c1nc(N)c2c(N)nc3c(c2c1C#N)CC(c1ccccc1)O3 (stereo not given) | - | - | - | - | 5.3 | 18% | - | -
CC1(C)CC(=O)C(=Cc2cn(-c3ccccc3)nc2-c2ccccc2)C(=O)C1 | - | - | - | - | - | - | - | -
FC(F)(F)c1cccc(-c2nn[nH]n2)c1 | - | - | - | - | 4.79 | - | - | -
COC(=O)/C=C/C(=O)Nc1cccc(C(F)(F)F)c1 | - | - | - | - | 6.7 | 13% | 44% | -
N#CC1(NC(=O)COC(=O)c2cc([N+](=O)[O-])ccc2N2CCOCC2)CCCCC1 | - | - | - | - | - | . | . | .
Cc1ccc(NCC(=O)N/N=C/c2cc3ccccc3nc2Cl)cc1 | - | - | - | - | 8 | 9.5% | - | -
Nc1nc(Nc2ccc(Cl)cc2)nc2ccccc12 | - | - | - | - | 22 | - | - | -
CCn1c2ccccc2c2cc(NC(=O)CSc3nnc(-c4cccc(OC)c4)n3N)ccc21 | - | - | - | - | - | . | - | -
